Measured values reported in paper PMC2246419 (EMBO Reports, 2008).

Key:
[1] = tested on: PKB Ser 473 phosphorylation in NIH3T3 cells; experiment: Western blot of serum-stimulated PKB Ser 473 phosphorylation; format: cell-based, mouse
p110α = p110α (Bos taurus, UniProt P32871); experiment: In vitro lipid kinase assay, GST-p110α; format: biochemical
type IIγ PtdInsP kinase = target: T1, type IIγ PtdInsP kinase (Homo sapiens, UniProt Q8TBX8); experiment: In vitro lipid kinase assay, type IIγ PtdInsP kinase; format: biochemical; settings: even at 10 μM; data not shown
T1 sequence (Q8TBX8 1-421): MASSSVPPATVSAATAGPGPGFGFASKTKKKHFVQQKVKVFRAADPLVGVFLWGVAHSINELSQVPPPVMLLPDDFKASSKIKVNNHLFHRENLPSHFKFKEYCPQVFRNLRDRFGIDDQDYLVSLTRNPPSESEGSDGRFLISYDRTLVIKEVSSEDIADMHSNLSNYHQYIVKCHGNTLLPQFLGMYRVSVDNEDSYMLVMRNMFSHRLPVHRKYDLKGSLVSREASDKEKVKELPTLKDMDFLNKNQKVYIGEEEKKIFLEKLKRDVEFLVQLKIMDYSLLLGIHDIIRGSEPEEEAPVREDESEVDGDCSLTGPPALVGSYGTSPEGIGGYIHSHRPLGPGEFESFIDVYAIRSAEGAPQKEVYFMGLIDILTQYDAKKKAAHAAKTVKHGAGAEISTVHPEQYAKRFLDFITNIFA

type Iα PtdInsP kinase = experiment: In vitro lipid kinase assay, type Iα PtdInsP kinase; format: biochemical, mouse
NIH3T3 cells [2] = experiment: In vivo measurement of phosphoinositide levels in 32P-labelled cells; format: cell-based, mouse; settings: 800 nM
NIH3T3 cells [3] = experiment: Cell division and growth curves; format: cell-based, mouse; settings: 800 nM
ecotropic MLV retrovirus = experiment: Viral production assay; format: cell-based, human; settings: 800 nM, TEFLY Mo producer cells
NIH3T3 cells [4] = experiment: Lysotracker staining of swollen vesicles; format: cell-based, mouse; settings: 800 nM 3 h, Lysotracker Red DND-99
Outline: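 NIH3T3 cells were exposed to test compound at 800 nM for 3 h. Lysotracker Red DND-99 (100 nM) was added to the medium for the final 0.5 h, and the acidotropic dye was imaged in the enlarged vesicles.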

Sequence of p110α (P32871 whole entry): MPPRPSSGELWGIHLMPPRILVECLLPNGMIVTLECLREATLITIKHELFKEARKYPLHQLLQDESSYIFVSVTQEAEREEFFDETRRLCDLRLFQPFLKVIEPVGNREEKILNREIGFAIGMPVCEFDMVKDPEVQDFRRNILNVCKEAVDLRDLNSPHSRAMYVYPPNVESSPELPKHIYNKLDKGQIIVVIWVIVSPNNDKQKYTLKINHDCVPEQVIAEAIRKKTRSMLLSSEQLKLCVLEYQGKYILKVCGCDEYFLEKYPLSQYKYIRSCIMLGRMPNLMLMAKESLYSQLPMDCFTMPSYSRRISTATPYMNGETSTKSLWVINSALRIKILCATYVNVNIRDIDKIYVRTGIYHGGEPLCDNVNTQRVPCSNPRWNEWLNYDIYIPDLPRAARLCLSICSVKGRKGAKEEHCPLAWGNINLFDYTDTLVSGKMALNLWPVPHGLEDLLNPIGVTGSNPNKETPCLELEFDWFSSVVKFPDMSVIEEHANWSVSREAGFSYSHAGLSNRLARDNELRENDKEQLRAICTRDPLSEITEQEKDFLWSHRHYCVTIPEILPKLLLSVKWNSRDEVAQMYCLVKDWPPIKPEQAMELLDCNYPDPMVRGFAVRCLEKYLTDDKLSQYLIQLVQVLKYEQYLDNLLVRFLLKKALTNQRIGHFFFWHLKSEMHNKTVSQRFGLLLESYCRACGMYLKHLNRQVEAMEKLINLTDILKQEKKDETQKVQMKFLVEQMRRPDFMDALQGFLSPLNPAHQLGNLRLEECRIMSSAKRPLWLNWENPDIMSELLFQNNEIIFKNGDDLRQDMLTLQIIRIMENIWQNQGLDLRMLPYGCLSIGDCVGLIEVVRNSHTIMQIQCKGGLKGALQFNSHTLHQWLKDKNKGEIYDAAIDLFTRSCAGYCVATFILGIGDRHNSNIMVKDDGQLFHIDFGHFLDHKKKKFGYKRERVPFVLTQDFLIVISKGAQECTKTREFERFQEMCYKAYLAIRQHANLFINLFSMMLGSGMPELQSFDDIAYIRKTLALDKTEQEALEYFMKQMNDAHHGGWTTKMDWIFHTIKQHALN

Row | Structure (SMILES) | Effect on serum-stimulated phosphorylation of PKB ([1]; increasing concentrations) | IC50 (p110α; p110α IC50, 50 μM ATP, 100 μM PtdIns substrate) [µM] | p110α IC50 fold higher than for PIKfyve (p110α; same assay conditions) [fold] | Inhibition of type IIγ PtdInsP kinase (type IIγ PtdInsP kinase) | type Iα PtdInsP kinase IC50 fold greater than against PIKfyve (type Iα PtdInsP kinase) | IC50 (type Iα PtdInsP kinase; read-out: type Iα PtdInsP kinase IC50, mouse enzyme, data not shown) [µM] | Decrease of PtdIns(3,5)P2 production (NIH3T3 cells [2]) [%] | Decrease of PtdIns(4,5)P2 (NIH3T3 cells [2]) | Effect on all other phosphoinositides identified (NIH3T3 cells [2]) | Effect on PKB Ser 473 phosphorylation ([1]; 800 nM) | Effect on cell division (NIH3T3 cells [3]) | Reduction of virus released into the medium (ecotropic MLV retrovirus) [%] | Acidification of swollen vesicles (NIH3T3 cells [4])
1 | Oc1cccc(-c2nc(N3CCOCC3)c3oc4ncccc4c3n2)c1 [YM211103] | decreased | – | – | – | – | – | – | – | – | – | – | – | –
2 | Nc1ccc(C(=O)Nc2cccc(-c3nc(N4CCOCC4)c4oc5ncccc5c4n3)c2)cn1 [YM201636] | – | 3 | ~100 | did not inhibit | around 100 fold | > 2 | 80 | around 20% | remained largely unaltered | no influence | does not inhibit cell division | 80 | poorly acidified
